Screening results from PubChem BioAssay.
KCNQ1 act: potentiates or activates the human KCNQ1 potassium channel | actives 0.35% (n = 310,000) | CHO-K1 KCNQ1, thallium flux FluxOR fluorescence; hits give high values | B-score at 10 µM;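 active means fluorescence ratio B-score, a plate-corrected score, at least three library SD, with initial intensity B-score within 5 SD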
Target sequence (P51787 whole entry, looked up): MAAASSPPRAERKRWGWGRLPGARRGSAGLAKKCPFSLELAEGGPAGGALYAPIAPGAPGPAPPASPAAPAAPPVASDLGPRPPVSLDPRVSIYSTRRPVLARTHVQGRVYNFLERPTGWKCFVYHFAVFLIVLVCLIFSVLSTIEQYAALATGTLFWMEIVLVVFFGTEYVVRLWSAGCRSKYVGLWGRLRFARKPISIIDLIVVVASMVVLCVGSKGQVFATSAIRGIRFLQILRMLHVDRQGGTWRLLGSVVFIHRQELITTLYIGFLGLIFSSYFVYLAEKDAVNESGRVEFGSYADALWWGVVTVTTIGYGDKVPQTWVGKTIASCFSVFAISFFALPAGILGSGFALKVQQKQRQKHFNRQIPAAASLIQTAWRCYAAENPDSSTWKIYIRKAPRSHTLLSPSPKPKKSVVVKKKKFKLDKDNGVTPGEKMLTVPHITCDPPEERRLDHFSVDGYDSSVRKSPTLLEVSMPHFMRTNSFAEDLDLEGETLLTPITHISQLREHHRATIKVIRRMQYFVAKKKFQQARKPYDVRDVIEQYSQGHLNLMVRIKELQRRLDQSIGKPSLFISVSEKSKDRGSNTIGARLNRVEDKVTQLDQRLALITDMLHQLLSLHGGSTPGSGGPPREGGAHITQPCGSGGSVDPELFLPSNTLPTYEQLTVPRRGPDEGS
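System: Stable KCNQ1 CHO-K1 line | Incubation: 90 min dye loading and 20 min compound exposure, both at room temperature | Measure: Ratio B score | Medium: Assay buffer for compound exposure, DMSO matched across wells | Compound dosing: Single-concentration screen | Probe or stimulus: K+/Tl+ depolarizing stimulus | Measured by: Kinetic FluxOR fluorescence, 10 s baseline plus 110 s post-stimulus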
hERG protect: compounds protecting human hERG from proarrhythmic drug block. CHO-hERG, FluxOR thallium flux, dofetilide IC70 present. activation (rescue from dofetilide block), less the hit threshold, % at 10 µM. Q12809. actives 0.51% (n = 310,000). AID 1511;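 active means activation above the mean of controls blocked by dofetilide plus 5 SD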;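 further: thallium influx through hERG after potassium depolarization seen as dye fluorescence rise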
KCNK3 inh: human KCNK3 channel inhibition, primary screen | CHO-KCNK3 thallium flux, FluxOR fluorescence; hits give low values | AID 602410 | actives 0.84% (n = 340,000) | B-score at 10 µM | O14649;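 active means B-score under library mean minus 4 SD, starting fluorescence ratio at most library mean plus 5 SD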;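 further: more negative B-score means stronger inhibition of thallium flux through KCNK3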
KCNQ1 inh: human KCNQ1 channel inhibition; P51787; CHO-K1 KCNQ1, FluxOR thallium flux fluorescence; hits give high values; B-score at 10 µM; actives 1.3% (n = 310,000);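 active means compounds whose thallium flux B-score, printed positive for inhibition, exceeds three library SD while starting fluorescence stays within three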;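 further: channel opened by potassium depolarization with thallium stimulus after 20 min compound exposure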
Kir21 block: Kir2.1 (mouse) channel inhibition | P35561 | HEK293-Kir2.1, FluxOR thallium flux fluorescence; hits give low values | B-score at 10 µM | actives 0.85% (n = 310,000);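 active means fluorescence ratio B-score at or below minus 3 SD of library scores, with starting-brightness B-score within 2 SD, cut at about -4.2 in these data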;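 further: channel flux triggered by added potassium and thallium sulfate stimulus; B-score of peak minus minimum fluorescence over baseline after thallium stimulus; more negative B-score means stronger Kir2.1 block with less thallium influx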
KCNK9 block: inhibitors of human KCNK9 two-pore domain potassium channel; HEK293 KCNK9, FluxOR thallium flux fluorescence; hits give low values; B-score at 10 µM; actives 1.2% (n = 310,000); AID 488922;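 active means ratio B-score over 3 SD below the library mean, with starting fluorescence within 5 SD of its mean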;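 further: negative B-score means less thallium flux so channel inhibition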
Numbers stand for hits; i = inactive; nt = not tested or not shown; ! = not active in a repeat. Shown are actives, neighbours in structure and some others; about 3.7% of the full set was active somewhere.

SMILES | KCNQ1 act | hERG protect | KCNK3 inh | KCNQ1 inh | Kir21 block | KCNK9 block
CCCCCn1c(=N)n(CC(O)COc2ccccc2OC)c2ccccc21 (stereo unspecified) | i | i | i | 7! | -4.3! | i
Cc1cccc(Cn2c(Cc3ccccc3)nc3ccccc32)c1 | i | i | i | i | -11 | i
CC(C)C[C@@H](CN)NC(=O)c1nc[nH]c1C(=O)N[C@@H](C)C(=O)CNC[C@H](C)NC(=O)c1nc[nH]c1C(=O)N[C@@H](CC(C)C)C(=O)O | nt | nt | i | nt | nt | nt
O=C(COC(=O)c1ccc(F)cc1F)NCc1ccc2c(c1)OCO2 | nt | nt | i | nt | nt | nt
CC(C)(O)CN(CCCNC(=S)Nc1ccccc1)C(=S)Nc1ccccc1 | nt | nt | i | nt | nt | nt
Cc1ccc(OCC(=O)NC(=S)Nc2ccc(Br)c(C)n2)cc1 | i | i | i | i | i | i
COc1cccc(C(=O)CSc2nnc(-c3cc(OC)cc(OC)c3)o2)c1 | i | 6.2 | i | i | i | i
N=c1n(N)c2ccccc2n1CC(=O)c1ccc(Br)cc1 | i | i | i | i | -5.5 | i
Cc1ccc(NC(=O)COC(=O)Cn2cnc3ccccc32)c(C)c1 | nt | nt | i | nt | nt | nt
Cc1nn(Cc2ccc(C(=O)NN)o2)c(C)c1Cl | i | i | i | i | i | i
CCC(OC(=O)c1cc2sccc2n1C)C(=O)NCc1ccco1 (stereo unspecified) | i | i | i | i | i | i
COC(=O)c1ccc(COc2ccccc2/C=C(\C#N)C(=O)Nc2ccc(C)cc2C)cc1 | i | i | i | i | i | -7.1
Cc1ccc(S(=O)(=O)NC(C)(C)CSc2ccccn2)cc1 | i | i | i | i | i | i
Cc1ccc(S(=O)(=O)/N=C(/Nc2ccc([N+](=O)[O-])cc2[N+](=O)[O-])c2ccccc2)cc1 | nt | nt | i | nt | nt | nt
COc1ccc(/C=N/NC(=O)c2cc(C34CC5CC(CC(C5)C3)C4)[nH]n2)cc1O | i | i | i | 6 | i | i
CCN1CCN(Cc2ccc(NC(=O)c3cc(NC(=O)c4cncc(-c5cccs5)c4)cc(OC)c3)cc2C(F)(F)F)CC1 | i | i | nt | 8 | i | i
CCOC(=O)C(=Cc1cc(=O)c(OC)co1)C(=O)OCC | 10 | i | i | i | -7.35 | i
CCOc1ccc(C(=O)C(C)OC(=O)Cn2[nH]c(=O)c3ccccc3c2=O)cc1 (stereo unspecified) | i | i | i | i | i | i
COCc1nc2ccccc2n1Cc1cccc(C)c1 | i | i | i | i | i | i
CCN1C(=O)[C@H]2[C@@H](c3ccc(Cl)cc3)N3C(=O)CN(CC4CC4)C(=O)[C@@]3(C)[C@H]2C1=O | i | i | i | i | i | i
COc1ccc2c(c1)-c1nc(/N=C/c3c(O)ccc4ccccc34)sc1CC2 | i | i | i | 11 | i | i
O=C(CN(Cc1ccco1)Cc1ccco1)Nc1cc(S(=O)(=O)N2CCCCC2)ccc1Cl | nt | nt | i | nt | nt | nt
COC(=O)c1ccc(Cl)c(NC(=O)CN(c2ccc3c(c2)OCO3)S(C)(=O)=O)c1 | i | i | i | i | i | i
O=C(CCN1CCC(c2ccccc2)C1)c1ccccc1 (stereo unspecified) | i | i | i | i | i | i
CCn1ncc(Cl)c1C(=O)NC(=S)Nc1c(C)cc(C)cc1[N+](=O)[O-] | i | 5.8 | i | i | i | i
SMILES | KCNQ1 act | hERG protect | KCNK3 inh | KCNQ1 inh | Kir21 block | KCNK9 block
CCOCCCNc1nc2c(C)cccn2c(=O)c1/C=C1\SC(=S)N(C(C)CC)C1=O (stereo unspecified) | i | i | i | 7 | i | i
S=c1[nH]nc(-c2cccs2)n1C1CCCCC1 | i | i | i | i | i | i
Cc1ccccc1NC(=O)CN1C(=O)S/C(=C\c2ccc(-c3cccc(C(=O)O)c3C)o2)C1=O | i | 11.1 | i | i | i | i
Cc1ccc(C(=O)C(C)OC(=O)Cc2c[nH]c3ccccc23)cc1 (stereo unspecified) | i | i | i | i | -5.16 | i
O=c1[nH]c2cnn(-c3ccccc3)c2c(=O)n1O | nt | nt | i | nt | nt | nt
O=C1C2C3C=CC(C4CC34)C2C(=O)N1/N=C/c1ccc(-c2ccc(F)cc2[N+](=O)[O-])o1 (stereo unspecified) | i | 8.1 | i | i | i | i
O=C(Nc1ccc(Br)cc1Cl)Nn1cnnc1 | i | 6.2 | i | i | i | i
CC1(C)C2CC[C@]3(C)C(CC=C4[C@@H]5C[C@@](C)(CO)[C@@H](O)C[C@]5(C(=O)O)CC[C@]43C)[C@@]2(C)CC[C@@H]1O (stereo partly specified) | i | i | nt | i | i | i
CCCNC(=O)c1ccccc1NC(=O)c1ccc(CSc2ccccc2)cc1 | i | i | i | 6 | i | i
Cc1n[nH]c(=O)c2c(NC(=O)CSc3nn(-c4ccc(F)cc4)c(=S)s3)oc(C)c12 | i | i | i | 6 | i | i
Cc1[nH]c2ccccc2c1CC#N | i | i | i | i | i | i
COC(=O)c1cc(S(=O)(=O)N2c3ccccc3CC2C)cn1C (stereo unspecified) | i | i | i | i | i | i
O=C(COc1ccccc1F)N1CCCc2ccccc21 | i | i | i | i | i | i
O=C(O)C1(c2ccccc2)CCN(S(=O)(=O)c2cccs2)CC1 | i | 5.2 | i | i | i | i
COC(=O)c1cc2c(C(F)(F)F)nn(C)c2s1 | i | i | i | i | i | i
CCN(C(=O)COC(=O)C(Cc1ccccc1)N1C(=O)c2ccccc2C1=O)C1CCS(=O)(=O)C1 (stereo unspecified) | 8 | i | i | i | i | i
CCCCn1c(=N)n(CCOc2ccc(C)cc2)c2ccccc21 | i | i | i | i | -4.6 | i
CN1CCN(CCCNC(=O)c2ccc(/C=C3\Sc4ccccc4N(Cc4ccc(F)cc4)C3=O)cc2)CC1 | i | i | i | 6 | i | i
O=C(O)COc1ccccc1C=NNC(=O)c1ccccc1NS(=O)(=O)c1cccs1 | nt | nt | i | nt | nt | nt
Cc1ccc(Cn2cccc2C2=NC(C)CO2)cc1 (stereo unspecified) | i | i | i | i | i | i
O=C(O)C(Cc1ccccc1)N1C(=O)c2ccccc2C1=O (stereo unspecified) | i | i | i | i | i | i
CCCCn1c(N)c(N(CC(C)C)C(=O)c2ccc([N+](=O)[O-])o2)c(=O)[nH]c1=O | nt | nt | i | nt | nt | nt
CC(=O)Nc1ccc(N/C=C/C(=O)c2ccc(C)o2)cc1 | i | i | i | i | i | i
Cc1nc2[nH]c(=S)[nH]c2c(=O)[nH]1 | nt | nt | i | nt | nt | nt
COc1cc(C2NC(=O)CCC2[N+](=O)[O-])cc(OC)c1OC (stereo unspecified) | i | i | i | i | i | i
O=C(CSc1nccc(=O)[nH]1)NN(c1ccccc1)c1ccccc1 | i | i | i | i | i | i
COc1cccc(CN(CC(=O)NC2CCCC2)C(=O)Cn2nnc(-c3cccs3)n2)c1 | i | 32 | i | i | i | i
COC1=NC(=C(c2ccccc2)c2ccccc2)OC1=O | nt | nt | i | nt | nt | nt
